Measurements pooled from the literature.
Compare with care: the assays were run in different laboratories.
Target: Serine/threonine-protein kinase Nek4 (NEK4, Homo sapiens, UniProt P51957)

| SMILES | effect on | mode | method | cell line | concentration | endpoint | value |
| --- | --- | --- | --- | --- | --- | --- | --- |
| Clc1ccc(Nc2nnc(Cc3ccncc3)c3ccccc23)cc1 | cell-free assay | – | – | – | 0.5 µM | remaining signal | 97.7% |
| O=C(Nc1cnn(-c2csc(C(=O)NC3COC3)c2)c1)Nc1ccccc1Cl | enzyme activity | inhibitor | – | – | 5 µM | remaining activity | 109% |
| CC/C(=N\NC(=O)NCc1cccc(O)c1)c1ccc(O)c(C)c1O | enzyme activity | inhibitor | – | – | 0.1 µM | inhibition | -1.9% |
| CCCS(=O)(=O)Nc1ccc(F)c(C(=O)c2c[nH]c3ncc(-c4ccc(Cl)cc4)cc23)c1F | enzyme activity | inhibitor | – | – | 1 µM | inhibition | < 10% |
| CCN1CCN(Cc2ccc(NC(=O)c3ccc(C)c(/C=C/c4cnc5[nH]ccc5c4OC)c3)cc2C(F)(F)F)CC1 | target engagement in cells | inhibitor | chemoproteomics | A-375 | 50 nM | inhibition | -31% |
| CS(=O)(=O)N1CCCC(NC(=O)[C@H](CCC2CCCCC2)NC(=O)c2ccc(CNC(=O)c3cnc4ccccn34)cc2)C1 (stereo partly drawn) | cell-free assay | – | competition with immobilised ligand | – | 0.1 µM | remaining binding | 100% |
| COc1cc2ncnc(Nc3ccc(Oc4ccccc4)c(C)c3C)c2cc1OC | enzyme activity | inhibitor | – | – | 1 µM | inhibition | 2% |
| CN(C)C1CCN(CC#Cc2nn(C3CCCC3)c3nc(NCc4ccccc4)ncc23)C1 (stereo not drawn) | enzyme activity | inhibitor | FRET | – | 1 µM | inhibition | 8% |
| COCCOc1nc(-c2ccc(Cl)nc2)nc2c1CN(C(=O)c1ncn3ccccc13)CC2 | cell-free assay | – | competition with immobilised ligand | – | 0.1 µM | remaining binding | 100% |
| c1ccc(CNc2nc(N3CCOc4ccccc43)nc3c2CCCC3)cc1 | target engagement in cells | inhibitor | chemoproteomics | – | 20 mM | inhibition | -18.5% |
| Cc1c(NC(=O)c2cc(C(N)=O)nc3cc(F)ccc23)c(C(F)(F)F)nn1Cc1ccc(C#N)cc1 | cell-free assay | – | competition with immobilised ligand | – | 1 µM | remaining binding | 92% |
| O=C1NC(=O)c2cc(Nc3ccc(F)cc3)c(Nc3ccc(F)cc3)cc21 | cell-free assay | – | – | – | 0.5 µM | remaining signal | 107% |
| CC(C)(O)[C@H]1CC[C@H](Nc2ccc3ncc(-c4cccc(C(F)(F)F)c4)n3n2)CC1 | enzyme activity | inhibitor | – | – | 1 µM | remaining activity | 84.3% |
| C[C@@]1(Cc2ccc(C#N)cc2)C(=O)N(c2cc(Cl)cc(Cl)c2)c2ncc(C(=O)NC3(c4nc(C5CCC5)no4)CC3)n21 | cell-free assay | – | competition with immobilised ligand | – | 1 µM | remaining binding | 12% |
| CCCCNc1ncc2c(-c3ccc(F)cc3)nn(C[C@H]3CC[C@H](N)CC3)c2n1 | target engagement in cells | inhibitor | chemoproteomics | – | 20 mM | inhibition | -16.7% |
| CC(C)(C)c1nc(-c2cccc(NS(=O)(=O)c3c(F)cccc3F)c2F)c(-c2ccnc(N)n2)s1 | enzyme activity | inhibitor | radiometric | – | 1 µM | remaining activity | 92% |
| CCC(=O)N[C@@H]1CC[C@H](C(=O)N(C)c2ccc(-c3nc4ccccc4o3)cc2)C1 | cell-free assay | – | competition with immobilised ligand | – | 1 µM | remaining binding | 95% |
| COc1cc(Cl)c(C(=O)N[C@@H](CN[C@H]2CC[C@@H](N)CC2)Cc2ccc(C#N)cc2)cc1-c1ccc(CN[C@H](C)c2ccc(C)cc2)o1 | enzyme activity | inhibitor | – | – | 1 µM | remaining activity | 106% |
